Assay [1] deals with T47D. The assay can be described thus: Induction of apoptosis in human T47D cells assessed as caspase 3 activation by HTS assay. The format is functional, cell-based.
The test system of assay [2] is HCT-116. The assay can be described thus: Induction of apoptosis in human HCT 116 cells assessed as caspase 3 activation by HTS assay. The class given is functional, cell-based.
Assay [3] concerns SNU-398. Put plainly: Induction of apoptosis in human SNU398 cells assessed as caspase 3 activation by HTS assay. The format is functional, cell-based.
Assay [4] relates to T47D. Put plainly: Growth inhibition of human T47D cells. The class given is functional. The method, boiled down: (§1)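 Growth inhibition assay in T47D, HCT116 and SNU398 cells, run in 96-well format. GI50 reported as mean ± SEM of three or more experiments.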
Assay [5] is described as follows: Growth inhibition of human HCT 116 cells. The class given is functional. The method, boiled down: as §1
Assay [6] deals with SNU-398. Put plainly: Growth inhibition of human SNU398 cells. The format is functional. The method, boiled down: as §1

Data on 15 compounds can be found in ChEMBL document CHEMBL1144245, “Discovery of 4-aryl-2-oxo-2H-chromenes as a new series of apoptosis inducers using a cell- and caspase-based high-throughput screening assay” (Bioorg Med Chem Lett, 2008).

A word on the EC50: it is the concentration giving half of the maximal effect. On to `COc1cc(C2C(C#N)=C(N)Oc3cc(N(C)C)ccc32)cc2c1OCO2` (stereo not given), for which, in assay [1], the 50% effective concentration (EC50) amounted to 73 nM.
Take `COc1cc(OC)cc(-c2c(C#N)c(=O)oc3c2ccc2c3ccn2C)c1`: the half-maximal effective concentration (EC50) in assay [1] amounted to 24 nM; in assay [2] it was 20 nM; in assay [3], 13 nM.
As a reminder, the GI50 is the concentration that inhibits growth by half. For the compound `COc1cc(-c2c(C#N)c(=O)oc3c2ccc2c3ccn2C)cc2c1OCO2`, the EC50 in assay [1] came out at 27 nM; in assay [2] it was 27 nM; in assay [3], 17 nM. In addition, the GI50 is 25 nM in assay [4], 26 nM in assay [5] and 7.9 nM in assay [6].
On to `Cc1cncc(-c2c(C#N)c(=O)oc3c2ccc2c3ccn2C)c1`, for which the values for the concentration for a half-maximal effect (EC50) in assay [1], in assay [2] and in assay [3] were 19 nM, 16 nM and 14 nM, respectively.
As for `Cn1ccc2c3oc(=O)c(C#N)c(-c4cccc(Br)c4)c3ccc21`, the EC50 in assay [1] worked out at 24 nM; in assay [2] it was 14 nM; in assay [3], 9.6 nM.
In the case of `COc1cc(-c2c(C#N)c(=O)oc3cc(N)ccc23)cc(Br)c1OC`, the figures for the EC50 in assay [1], in assay [2] and in assay [3] were 820 nM, 990 nM and 490 nM, respectively. The values for the GI50 in assay [4], in assay [5] and in assay [6] were 630 nM, 630 nM and 440 nM, respectively.
Turning to `COc1cc(-c2c(C#N)c(=O)oc3cc(N(C)C)ccc23)cc(Br)c1OC`, the half-maximal effective concentration (EC50) amounted to 280 nM in assay [1], 400 nM in assay [2] and 260 nM in assay [3]. In addition, the GI50 in assay [4] was found to be 620 nM; in assay [5] it was 460 nM; in assay [6], 150 nM.
As for `COc1cc(OC)cc(-c2c(C#N)c(=O)oc3cc(OC)ccc23)c1`, the EC50 in assay [1] stood at 17 nM; in assay [2] it was 18 nM; in assay [3] it was 15 nM.
On the same counts, the results for `COc1cccc(-c2c(C#N)c(=O)oc3cc(OC)ccc23)c1` are 53 nM, 59 nM and 29 nM.
On the same counts, the results for `COc1cc(-c2c(C#N)c(=O)oc3cc(Cl)ccc23)cc(Br)c1OC` are 6900 nM, 9400 nM and 5500 nM.
Consider `COc1cc(-c2c(C#N)c(=O)oc3c2ccc2cnccc23)cc(Br)c1OC`, for which the EC50 in assay [1] turned out to be 3000 nM; in assay [2] it was 4800 nM; in assay [3] it was 2500 nM.
`COc1cccc(-c2c(C#N)c(=O)oc3c2ccc2c3ccn2C)c1`: the EC50 in assay [1] is 43 nM; in assay [2] it was 20 nM; in assay [3], 17 nM.
As to `Cn1ccc2c3oc(=O)c(C#N)c(-c4cccc([N+](=O)[O-])c4)c3ccc21`, the EC50 in assay [1] was 43 nM; in assay [2] it was 13 nM; in assay [3], 9.5 nM.
In the case of `COc1ccc2c(-c3cc(Br)c(OC)c(OC)c3)c(C#N)c(=O)oc2c1`, the EC50 in assay [1] was 42 nM; in assay [2], 41 nM; in assay [3], 26 nM.
In the case of `COc1cc(-c2c(C#N)c(=O)oc3c2ccc2c3ccn2C)cc(Br)c1OC`, the EC50 in assay [1] is 13 nM; in assay [2], 10 nM; in assay [3] it was 6 nM. Moreover, the GI50 in assay [4] turned out to be 0.7 nM; in assay [5], 0.9 nM; in assay [6] it was 0.3 nM.
